# From ChEMBL document CHEMBL3861966, “Di-nor- and 17-nor-pimaranes from Icacina trichantha” (J Nat Prod, 2016)
# Assays:
# Assay type in all cases: functional, cell-based
# [1] = Cytotoxicity against human MDA-MB-435 cells assessed as decrease in cell viability after 72 hrs by cell titer 96 one solution assay; details: MDA-MB-435, 72 h
# How it was run: (§1)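 Cells grown at 37 °C, 5% CO2 in RPMI 1640 with 10% FBS, penicillin 100 units/mL, streptomycin 100 μg/mL. Log-phase cells trypsinized, washed twice, seeded at 5000/well, left overnight. DMSO-dissolved samples added at 20, 4, 0.8, 0.16, 0.032 μM (final DMSO 0.5%). After 72 h at 37 °C, viable cells read by MTS-type absorbance kit. IC50 in μM relative to DMSO control.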
# [2] = Cytotoxicity against human MDA-MB-231 cells assessed as decrease in cell viability after 72 hrs by cell titer 96 one solution assay; details: MDA-MB-231, 72 h; how it was run: as §1
# [3] = Cytotoxicity against human OVCAR3 cells assessed as decrease in cell viability after 72 hrs by cell titer 96 one solution assay; details: OVCAR-3, 72 h; how it was run: as §1
Structure (SMILES),IC50 [1],IC50 [2],IC50 [3]
COc1cc2c(c(O)c1C=O)C[C@H]1OC(=O)[C@]3(C)[C@H]1[C@]21CC[C@]3(O)OC1,> 20000 nM,> 20 µM,> 20 µM
COc1cc2c(c3occc13)[C@H](O)[C@H]1OC(=O)[C@]3(C)[C@H]1[C@]21CC[C@]3(O)OC1,> 20000 nM,> 20 µM,> 20 µM
COc1cc2c(c3occc13)[C@H]1OC3O[C@@]4(O)CC[C@@]23[C@H]2[C@@H]1OC(=O)[C@]24C,> 20000 nM,> 20 µM,> 20 µM
C[C@]12C(=O)O[C@@H]3[C@@H](O)[C@H]4c5occc5C(=O)C[C@H]4[C@]4(CO[C@@]1(O)[C@@H](O)C4)[C@@H]32,2910 nM,7.6 µM,7.53 µM
COc1cc2c(c3occc13)[C@@H](O)[C@@]1(O)OC[C@@]23CCC(=O)[C@@H](C)[C@@H]31,> 20000 nM,> 20 µM,> 20 µM
C[C@]12C(=O)O[C@@H]3C[C@H]4C5=C(CC[C@H]4[C@]4(CO[C@@]1(O)[C@@H](O)C4)[C@@H]32)C(=O)CO5,1480 nM,2.85 µM,3.23 µM
CC[C@]1(O)C[C@@H]2CN(CCc3c([nH]c4ccccc34)[C@@](C(=O)OC)(c3cc4c(cc3OC)N(C)[C@H]3[C@@](O)(C(=O)OC)[C@H](OC(C)=O)[C@]5(CC)C=CCN6CC[C@]43[C@@H]65)C2)C1 [VINBLASTINE],0.49 nM,,
